A short description of test [1]: Inhibition of Escherichia coli BL21(DE3) methionine aminopeptidase in presence of Mn(II) metal ions. The essentials: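 E. coli MetAP apoenzyme, recombinant from BL21(DE3), at 500 nM and metallated with 20 μM MnCl2. Contained 50 mM MOPS pH 7.0 and 200 μM Met-AMC, at room temperature. IC50 was derived by non-linear fit of percent inhibition versus concentration.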

A short description of test [2]: Inhibition of Escherichia coli BL21(DE3) methionine aminopeptidase in presence of Fe(II) metal ions. An outline of the steps:
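Purified BL21(DE3)-expressed E. coli MetAP apoenzyme at 500 nM, activated with 50 μM FeCl2 plus 100 μM ascorbic acid. Buffer was 50 mM MOPS pH 7.0 with 200 μM Met-AMC, at room temperature. Hydrolysis was followed by fluorescence (ex 360/em 460 nm) at serially diluted inhibitor concentrations. IC50 was obtained by non-linear curve fit of percent inhibition.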

Test [3] concerns Escherichia coli. Briefly: Antibacterial activity against Escherichia coli AS19. It counts as functional, organism-based. The essentials: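 AS19 culture at 0.5 McFarland, exponential phase, diluted 1000-fold in Mueller Hinton medium containing 100 mM Tris pH 7.5, exposed to increasing inhibitor concentrations […]. Growth followed by absorbance at 600 nm every 5 min for 10 h at 37°C.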

Test [4] deals with Escherichia coli. Kind of test: Antibacterial activity against Escherichia coli D22. The format is functional, organism-based. The essentials:
(§1)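 Exponential-phase culture at 0.5 McFarland diluted 1000-fold in Mueller Hinton medium with 100 mM Tris pH 7.5, mixed with inhibitor at increasing concentrations plus resazurin (110 µM final). Fluorescence (ex 530/em 590) read every 5 min for 10 h at 37°C.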

Test [5] deals with Bacillus subtilis. Briefly: Antibacterial activity against Bacillus subtilis. The format is functional, organism-based. The essentials: as §1
Test [6] has as its system Priestia megaterium. Kind of test: Antibacterial activity against Bacillus megaterium. It counts as functional, organism-based. An outline of the steps:
as §1

Test [7] concerns Escherichia coli. Kind of test: Antibacterial activity against Escherichia coli ATCC 25922. The format is functional, organism-based. The essentials:
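Wild-type strain grown to exponential phase (0.5 McFarland), diluted 1000-fold in Tris-free Mueller Hinton medium, incubated with increasing inhibitor concentrations and 110 µM resazurin. Fluorescence (ex 530/em 590) monitored 10 h at 37°C at 5-min intervals.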

Test [8] is described as follows: Inhibition of Escherichia coli BL21(DE3) methionine aminopeptidase in presence of Co(II) metal ions. The essentials: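 Recombinant E. coli MetAP apoenzyme purified from BL21(DE3) cells, used at 500 nM and activated with 10 μM CoCl2. Buffer was 50 mM MOPS pH 7.0 with 200 μM Met-AMC substrate, at room temperature. AMC release was read by fluorescence (ex 360/em 460 nm) across serially diluted inhibitor. IC50 came from non-linear fitting of percent inhibition.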

Test [9] concerns Escherichia coli BL21(DE3). Briefly: Inhibition of Escherichia coli BL21(DE3) methionine aminopeptidase up to 100 uM in presence of Co(II) metal ions. An outline of the steps: (§2)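 Purified apoenzyme (500 nM) in 50 mM MOPS pH 7.0 with 200 µM Met-AMC, activated by 50 µM FeCl2 plus 100 µM ascorbic acid (Fe), 10 µM CoCl2 (Co) or 20 µM MnCl2 (Mn), with serially diluted inhibitor. AMC release read by fluorescence (ex 360/em 460) at room temperature. IC50 from non-linear fit of percent inhibition versus concentration.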

Test [10] deals with Escherichia coli BL21(DE3). Briefly: Inhibition of Escherichia coli BL21(DE3) methionine aminopeptidase up to 100 uM in presence of Mn(II) metal ions. An outline of the steps: as §2
Test [11] has as its system Escherichia coli BL21(DE3). Kind of test: Inhibition of Escherichia coli BL21(DE3) methionine aminopeptidase up to 100 uM in presence of Fe(II) metal ions. An outline of the steps:
as §2

Converted amounts (≈) assume the structure as drawn. The source made the active and inactive calls. The calls are words filed in the database; no cut-off is given here.

One may read the IC50 as the concentration that inhibits the measured activity by half. Broadly, the MIC is the lowest concentration that inhibits growth of the organism.

Turning to `Cc1nc(-c2ccc(O)c(O)c2)cs1`, the IC50 in [1] is more than 100 µM; in test [2] it was 13 µM; in [3], 117 µM; in test [4], 5.6 µM; in [5] it was 67 µM; in test [6], 69.8 µM. The IC50 in test [7] was 281 µM; in test [8], more than 100 µM. Also, the MIC in test [3] stood at 91 µg/mL (≈ 439 µM); in test [4], 4 µg/mL (≈ 19.3 µM); in test [5], 41 µg/mL (≈ 198 µM); in test [6] it was 73 µg/mL (≈ 352 µM).
Regarding `Cc1nc(-c2ccc(O)c(C(N)=O)c2)cs1`, the result in test [9], in test [10] and in [11] was inactive. The same compound displayed an IC50 in [3] of 125 µM.
For `Cc1ccsc1-c1ccc(O)c(O)c1`, the IC50 is 23 µM in [1]; 8 µM in test [2]; 15.2 µM in test [3]; 9 µM in test [4]; 22.1 µM in test [5]; 15.3 µM in [6]. Also, the IC50 in [7] came out at 179 µM; in test [8], 42.7 µM. The MIC in test [3] was 7 µg/mL (≈ 33.9 µM); in [4] it was 3 µg/mL (≈ 14.5 µM); in test [5], 8 µg/mL (≈ 38.8 µM); in test [6] it was 13 µg/mL (≈ 63 µM).
In the case of `CC(=O)Nc1ccc(-c2csc(C)n2)cc1[N+](=O)[O-]`, the result in test [9], in test [10] and in [11] was inactive. In addition, the IC50 in test [3] came to 63.3 µM.
As for `Cc1nc(-c2ccc(O)cc2O)cs1`, the outcome in test [9], in [10] and in test [11] was inactive. This compound also returned an IC50 in test [3] of 95.9 µM.
In the case of `Cc1nc(-c2ccc(N)c(N)c2)cs1`, the result in [9], in test [10] and in test [11] was inactive. Also, in test [3], it took 117 µM to reach half-maximal inhibition (IC50).
Take `Cc1nc(-c2cccc(O)c2)cs1`: the outcome in test [9], in [10] and in [11] was inactive. This compound also returned an IC50 in [3] of 158 µM.
Regarding `COc1ccc(-c2csc(C)n2)cc1OC`, the result in test [9], in test [10] and in [11] was inactive. In test [3], this compound yielded an IC50 of 206 µM.

The record behind these values is ChEMBL document CHEMBL1140109, “Discovery of inhibitors of Escherichia coli methionine aminopeptidase with the Fe(II)-form selectivity and antibacterial activity” (J Med Chem, 2008).
